Kd data for 13 molecules are collected here from ChEMBL document CHEMBL4665884, “Structural Insights into the Recognition of Mono- and Diacetylated Histones by the ATAD2B Bromodomain” (J Med Chem, 2020).

Test [1] has as its target T1, ATPase family AAA domain-containing protein 2B (Homo sapiens, UniProt Q9ULI0).
T1 sequence (Q9ULI0 whole entry): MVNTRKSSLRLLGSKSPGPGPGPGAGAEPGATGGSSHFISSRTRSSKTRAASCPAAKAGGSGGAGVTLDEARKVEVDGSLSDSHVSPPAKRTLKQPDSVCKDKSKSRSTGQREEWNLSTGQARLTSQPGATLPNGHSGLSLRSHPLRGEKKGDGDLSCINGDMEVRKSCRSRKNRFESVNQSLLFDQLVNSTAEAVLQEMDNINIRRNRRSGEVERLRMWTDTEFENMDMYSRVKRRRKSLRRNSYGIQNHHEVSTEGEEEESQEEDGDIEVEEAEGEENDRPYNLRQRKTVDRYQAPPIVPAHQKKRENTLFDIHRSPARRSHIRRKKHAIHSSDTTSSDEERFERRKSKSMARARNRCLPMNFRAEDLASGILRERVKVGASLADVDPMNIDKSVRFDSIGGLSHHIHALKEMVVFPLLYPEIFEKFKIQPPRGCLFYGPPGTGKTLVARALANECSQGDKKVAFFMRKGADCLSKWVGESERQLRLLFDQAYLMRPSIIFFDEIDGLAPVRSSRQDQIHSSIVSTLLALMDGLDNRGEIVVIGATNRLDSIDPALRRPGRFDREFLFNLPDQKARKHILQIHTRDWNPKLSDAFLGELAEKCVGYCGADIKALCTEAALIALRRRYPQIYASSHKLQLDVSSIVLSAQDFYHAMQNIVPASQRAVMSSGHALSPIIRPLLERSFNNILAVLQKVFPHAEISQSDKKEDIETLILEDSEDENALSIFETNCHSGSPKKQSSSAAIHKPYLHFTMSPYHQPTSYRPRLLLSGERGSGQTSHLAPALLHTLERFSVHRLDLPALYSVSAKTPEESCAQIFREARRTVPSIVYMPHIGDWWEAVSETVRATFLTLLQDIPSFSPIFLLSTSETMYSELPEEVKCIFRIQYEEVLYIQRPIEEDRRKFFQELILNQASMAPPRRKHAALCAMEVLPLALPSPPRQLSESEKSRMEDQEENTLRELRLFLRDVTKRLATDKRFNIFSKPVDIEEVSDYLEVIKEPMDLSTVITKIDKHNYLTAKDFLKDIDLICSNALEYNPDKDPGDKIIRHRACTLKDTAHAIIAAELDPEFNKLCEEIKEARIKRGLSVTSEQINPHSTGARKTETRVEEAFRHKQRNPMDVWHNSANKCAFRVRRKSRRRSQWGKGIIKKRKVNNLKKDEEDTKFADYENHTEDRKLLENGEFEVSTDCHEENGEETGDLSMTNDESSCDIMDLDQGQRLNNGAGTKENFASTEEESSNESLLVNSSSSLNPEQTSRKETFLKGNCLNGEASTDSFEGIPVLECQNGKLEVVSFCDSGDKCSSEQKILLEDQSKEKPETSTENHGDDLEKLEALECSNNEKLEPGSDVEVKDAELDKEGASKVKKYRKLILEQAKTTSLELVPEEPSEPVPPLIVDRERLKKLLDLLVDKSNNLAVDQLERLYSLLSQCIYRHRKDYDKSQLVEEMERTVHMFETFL
The experiment in a line: Binding affinity to N-terminal GST tagged human ATAD2B (953-1085 residues) expressed in Escherichia coli by ITC analysis. The procedure, abridged: (§1)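 GST tag removed by PreScission cleavage after glutathione-resin capture. Protein and peptides were dialyzed into 20 mM NaH2PO4 pH 7.0, 150 mM NaCl. Peptide dilution heats were subtracted. KD is the mean ± SD of triplicates; non-binders were run in duplicate.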

Test [2] deals with T1, ATPase family AAA domain-containing protein 2B. Briefly: Binding affinity to N-terminal GST tagged human ATAD2B short form expressed in Escherichia coli by ITC analysis. The procedure, abridged:
as §1
(Isothermal titration calorimetry measures the heat released or taken up as one component is titrated into another.)

In test [3] the target is T2, ATPase family AAA domain-containing protein 2 (Homo sapiens, UniProt Q6PL18).
T2 sequence (Q6PL18 whole entry): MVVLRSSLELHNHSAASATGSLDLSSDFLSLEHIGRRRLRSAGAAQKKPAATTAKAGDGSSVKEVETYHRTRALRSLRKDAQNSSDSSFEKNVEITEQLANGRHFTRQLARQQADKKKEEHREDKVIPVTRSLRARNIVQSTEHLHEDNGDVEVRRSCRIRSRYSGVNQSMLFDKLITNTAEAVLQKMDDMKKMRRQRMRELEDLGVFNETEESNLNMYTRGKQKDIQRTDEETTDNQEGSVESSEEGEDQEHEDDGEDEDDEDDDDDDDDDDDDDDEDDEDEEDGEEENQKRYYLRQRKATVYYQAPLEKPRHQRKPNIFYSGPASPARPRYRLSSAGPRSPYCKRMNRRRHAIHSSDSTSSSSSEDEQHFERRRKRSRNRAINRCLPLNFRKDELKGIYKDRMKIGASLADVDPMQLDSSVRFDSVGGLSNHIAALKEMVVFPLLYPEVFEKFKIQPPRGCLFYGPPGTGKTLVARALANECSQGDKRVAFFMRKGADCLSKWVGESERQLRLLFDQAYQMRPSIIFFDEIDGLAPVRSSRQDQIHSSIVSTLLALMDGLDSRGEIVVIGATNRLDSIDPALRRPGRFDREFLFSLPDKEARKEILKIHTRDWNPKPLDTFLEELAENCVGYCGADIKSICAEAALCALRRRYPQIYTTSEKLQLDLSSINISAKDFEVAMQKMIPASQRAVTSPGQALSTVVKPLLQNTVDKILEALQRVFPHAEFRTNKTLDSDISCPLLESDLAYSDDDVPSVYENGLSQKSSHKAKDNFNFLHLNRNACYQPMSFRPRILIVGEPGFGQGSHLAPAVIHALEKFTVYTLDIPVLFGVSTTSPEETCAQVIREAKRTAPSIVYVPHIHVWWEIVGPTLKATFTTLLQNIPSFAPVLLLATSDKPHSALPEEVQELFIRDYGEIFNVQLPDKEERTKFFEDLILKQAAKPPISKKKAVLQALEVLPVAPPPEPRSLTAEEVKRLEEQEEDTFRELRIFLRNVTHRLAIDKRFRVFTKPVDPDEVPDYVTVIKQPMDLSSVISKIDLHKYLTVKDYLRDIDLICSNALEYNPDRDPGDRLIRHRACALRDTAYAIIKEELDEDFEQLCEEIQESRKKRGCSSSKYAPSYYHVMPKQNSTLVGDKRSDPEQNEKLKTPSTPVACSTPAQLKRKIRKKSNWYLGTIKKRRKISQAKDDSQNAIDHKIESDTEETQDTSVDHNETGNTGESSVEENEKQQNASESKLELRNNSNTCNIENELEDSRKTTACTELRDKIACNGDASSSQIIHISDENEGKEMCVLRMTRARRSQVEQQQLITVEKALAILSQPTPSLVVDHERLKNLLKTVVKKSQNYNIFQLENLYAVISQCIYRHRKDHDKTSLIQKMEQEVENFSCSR
The experiment in a line: Binding affinity to N-terminal GST tagged human ATAD2 (1-25 residues) expressed in Escherichia coli by ITC analysis.

Test [4] can be described thus: Binding affinity to N-terminal GST tagged human ATAD2B Y995A mutant expressed in Escherichia coli by ITC analysis. The procedure, abridged:
as §1

Test [5] in a line: Binding affinity to N-terminal GST tagged human ATAD2B Y1037A mutant expressed in Escherichia coli by ITC analysis. The procedure, abridged:
as §1

The nature of test [6]: Binding affinity to N-terminal GST tagged human ATAD2B N1038A mutant expressed in Escherichia coli by ITC analysis. The procedure, abridged: as §1
Test [7] addresses T2, ATPase family AAA domain-containing protein 2. The experiment in a line: Binding affinity to N-terminal GST tagged human ATAD2 (1-20 residues) expressed in Escherichia coli by ITC analysis.

Usually Kd stands for a measure of binding affinity in units of concentration. Turning to `Cc1cncc(-c2ccc(N[C@@H]3CCNC[C@H]3OCC3CCS(=O)(=O)CC3)c3[nH]c(=O)c(C)cc23)c1`, the Kd in test [1] (read-out: Kd) is 0.167 µM; in test [2] it was “Not Active”.

As for `CC(=O)NCCCC[C@H](NC(=O)CNC(=O)CN)C(=O)NCC(=O)N[C@@H](CC(C)C)C(=O)NCC(=O)N[C@@H](CCCCNC(C)=O)C(=O)NCC(=O)NCC(=O)N[C@@H](C)C(=O)O`, in test [1], the Kd entry is given as “Not Active”.

In the case of `C[C@H](N)C(=O)N[C@@H](CCCNC(=N)N)C(=O)N[C@H](C(=O)N[C@@H](CCCCN)C(=O)N[C@@H](CCC(N)=O)C(=O)N[C@H](C(=O)N[C@@H](C)C(=O)N[C@@H](CCCNC(=N)N)C(=O)N[C@@H](CCCCN)C(=O)N[C@@H](CO)C(=O)N[C@H](C(=O)NCC(=O)O)[C@@H](C)O)[C@@H](C)O)[C@@H](C)O`, the dissociation constant (Kd) entry in test [1] is reported as “Not Active”.

In the case of `CC(=O)NCCCC[C@H](NC(=O)CNC(=O)[C@H](CC(C)C)NC(=O)CNC(=O)[C@H](CCCCN)NC(=O)CNC(=O)CNC(=O)[C@H](CCCCN)NC(=O)CN)C(=O)NCC(=O)NCC(=O)N[C@@H](C)C(=O)N[C@@H](CCCCN)C(=O)N[C@@H](CCCNC(=N)N)C(=O)O`, the Kd in test [1] (read-out: Kd) was 50.5 µM; in test [3], 2.5 µM; in test [4], “Not Active”; in test [5], “Not Active”; in test [2], “Not Active”.

For `CC(=O)NCCCC[C@H](NC(=O)CN)C(=O)NCC(=O)NCC(=O)N[C@@H](CCCCN)C(=O)NCC(=O)N[C@@H](CC(C)C)C(=O)NCC(=O)N[C@@H](CCCCN)C(=O)NCC(=O)NCC(=O)N[C@@H](C)C(=O)N[C@@H](CCCCN)C(=O)N[C@@H](CCCNC(=N)N)C(=O)O`, the dissociation constant Kd result in test [1] and in test [6] was “Not Active” throughout.

In the case of `C[C@H](NC(=O)[C@H](CCCCN)NC(=O)CNC(=O)CNC(=O)[C@@H](NC(=O)[C@H](CO)NC(=O)[C@H](CCCCN)NC(=O)[C@@H](N)CCCNC(=N)N)[C@@H](C)O)C(=O)N1CCC[C@H]1C(=O)N[C@@H](CCCNC(=N)N)C(=O)N[C@@H](CCCCN)C(=O)N[C@@H](CCC(N)=O)C(=O)O`, the Kd entry in test [1] is “Not Active”.

Consider `CC(=O)NCCCC[C@H](NC(=O)CNC(=O)CNC(=O)[C@H](CCCCN)NC(=O)CN)C(=O)NCC(=O)N[C@@H](CC(C)C)C(=O)NCC(=O)N[C@@H](CCCCN)C(=O)NCC(=O)NCC(=O)N[C@@H](C)C(=O)N[C@@H](CCCCN)C(=O)N[C@@H](CCCNC(=N)N)C(=O)O`, for which the equilibrium dissociation constant (Kd) entry in test [1] was “Not Active”.

With H-LGK(Ac)GGAK(Ac)RHRK-OH, the Kd in test [1] (read-out: Kd) was 214 µM.

As for H-LGKGGAK(Ac)RHRK-OH, in test [1], the Kd result is given as “Not Active”.

Take H-SGRGK(Ac)GGK(Ac)GL-OH: the dissociation constant (Kd) in test [1] (read-out: Kd) is 28.1 µM; in test [6] (read-out: Kd), 623 µM; in test [4], “Not Active”; in test [5] it was “Not Active”; in test [2] it was “Not Active”.

Turning to H-SGRGK(Ac)GGKGL-OH, the dissociation constant Kd in test [1] (read-out: Kd) was 48 µM; in test [7], 22 µM; in test [4], “Not Active”; in test [5] it was “Not Active”; in test [2], “Not Active”.

For H-SGRGK(Ac)QGGKARA-OH, the Kd in test [1] (read-out: Kd) was 42.5 µM; in test [4] it was “Not Active”; in test [5], “Not Active”; in test [2], “Not Active”.

Consider H-SGRGKGGK(Ac)GL-OH, for which the Kd in test [1] (read-out: Kd) amounted to 1160 µM.
